# Measured values as given in PMC5743469 (Theranostics, 2018).
# “Also recorded” adds a separate entry of the source. Ends that are not written are not given here.
# Legend:
# Vero cells [1] = test: Cellular uptake and localization of FITC-labeled peptides; type: cell-based, African green monkey; conditions: N-terminus FITC-labeled peptide, 10 μg/mL, 24 h at 37 ℃; confocal microscopy and flow cytometry (average FITC intensity)
# Vero cells [2] = test: MTT cytotoxicity assay; type: cell-based, African green monkey; conditions: 48 h incubation, 0 to 200 μg/mL
# Summary of the method: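 Vero cells were grown in MEM with 10% FBS at 37 ℃ and 5% CO2, seeded and cultured for 24 h. Medium was then replaced with fresh medium holding peptide at 0–200 μg/mL for 48 h at 37 ℃. MTT stock (5 mg/mL in PBS) was added for 4 h. Formazan was dissolved in DMSO for 10 min at room temperature and absorbance read at 570 nm.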
# HSV-1 (F strain) = test: Post-entry inhibition assay; type: cell-based; conditions: time of addition experiment, peptide added to cells at 5 μg/mL after HSV-1 infection
substance,measurement,setting,value
LWHHIWHFVHHLI-NH2 [Eval418-FH5],cellular uptake in Vero cells,Vero cells [1],significant cellular uptake; also recorded: considerable cellular uptake
same,CC50 (50% cytotoxicity concentration),Vero cells [2],106.68 µg/mL
same,inhibitory rate of plaque formation when added after HSV-1 infection,HSV-1 (F strain),29.72%
